The source of these data is the RNAGym collection of RNA variant scans (doi:10.1126/science.aae0568).

Sequences and labels used below:
B1: tRNA (parent)
chain: GUUCCGUUGGCGUAAUGGUAACGCGUCUCCCUCCUAAGGAGAAGACUGCGGGUUCGAGUCCCGUACGGAACG

Variants at the floor of the assay were thinned out.

In the data set the parent is B1. Kind of data set: yeast fitness relative to wild type (ratio to wild type); higher = fitter; tRNA-Arg(CCU), competitive growth, 37 C, YPD. An outline of the steps: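 Amplicons of the tRNA-Arg(CCU) gene were sequenced, 100-nucleotide paired-end, from the start population and from each end population of a pooled yeast competition. The competition, in six parallel replicates, lasted 24 hours in YPD at 37°C. Fitness relative to wild type was calculated from changes in genotype frequencies. Genotypes had to have ≥ 100 starting reads, and estimates < 0.5 were set to 0.5.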
As to C22A C46U, the yeast fitness worked out at 1.1.
Under C22G C27A A43C stands 0.587; under C22G G39C G50C, ≤ 0.5.
Take C22A C66G: the yeast fitness turned out to be 0.714.
As to C22G C30A C49A A69U, the yeast fitness is ≤ 0.5.
The result for C22G U28A A37C A42C C46A reads ≤ 0.5; that for C22G A57U, 0.619.
Under C22A C31G G68A stands ≤ 0.5; under C22G C49A G56C G58C C60G, 0.605.
The result for C22G C31G U54A C61G A69C reads ≤ 0.5; that for C22U A36C C60G, ≤ 0.5; that for C22G C29G, 0.546.
With C22G C29U, the yeast fitness was 0.838.
The result for C22G C24G G50A reads 0.694; that for C22G C31A C49G G63C A69U, 0.603; that for C22G G23A C46U A57G, ≤ 0.5.
The result for C22A A42U G44A C62U reads ≤ 0.5.
Under C22A G23C A42G stands ≤ 0.5; under C22G C60G C66A, ≤ 0.5.
Turning to C22G C33U A40U U59A, the yeast fitness worked out at 0.514.
Under C22G C46A G48A A57U C60A stands 0.576; under C22G C27U C66U, 0.701; under C22G C31A A36G C49G G63C A69U, 0.543.
Under C22A C55U stands 0.918.
The result for C22A C55G reads 0.63; that for C22A C31G, 0.749.
With C22A C31U, the yeast fitness was 1.07.
Under C22A C27G U28A C30A C34G G48C stands ≤ 0.5.
For C22G C55G G63C, the yeast fitness came out at 0.572.
The result for C22G C24G U54A A69U reads ≤ 0.5; that for C22G C29G A42C A45C C61G A69U, ≤ 0.5; that for C22G G67A, 0.819.
The result for C22G G58C C66A reads ≤ 0.5.
Under C22U A36U stands 0.591.
Turning to C22U A36C, the yeast fitness is 0.616.
On to C22A U32C, for which the yeast fitness turned out to be 0.869.
Under C22G A65C stands 0.863.
In the case of C22A C29U C66U, the yeast fitness was ≤ 0.5.
As to C22U A36U G56A C66U, the yeast fitness is ≤ 0.5.
Under C22G U47C A70U stands 0.722; under C22G U28A A36U, 0.631.
Under C22A C27A G52C G63A stands ≤ 0.5; under C22G U26C U32A G48A, ≤ 0.5; under C22A A37U G44A A70G, ≤ 0.5.
The result for C22A C55A A57U reads ≤ 0.5.
For C22A A43C G56A, the yeast fitness worked out at 0.853.
The result for C22A C27U G56A A57C reads ≤ 0.5.
The result for C22U A40G A43U C46G C49G reads ≤ 0.5; that for C22A G50C A70G, ≤ 0.5.
Under C22G C27G C31G G48A C61G A69U stands ≤ 0.5; under C22G G25C C61G, 0.659; under C22A C62A, 0.785.
As for C22A A57G, the yeast fitness is 0.916.
The result for C22A A69C A70G reads 0.638.
Under C22G C34G C61G stands ≤ 0.5; under C22G C27G C31G A69U, 0.554.
In the case of C22A C34G A36G G48C, the yeast fitness was ≤ 0.5.
Consider C22A C31A U53C A57C, for which the yeast fitness was ≤ 0.5.
Under C22G C30G U47C A70U stands ≤ 0.5; under C22G C46A C62U, 1.04; under C22G C30G C55A U64C, 0.581.
The result for C22A C60G reads 0.57; that for C22A C60U, 0.682; that for C22G G39A A42U A57C, ≤ 0.5.
As for C22G C27U A43G, the yeast fitness is 0.623.
The result for C22A C46G G52A reads ≤ 0.5; that for C22G C27G U54C C66U, ≤ 0.5.
The result for C22A C24A U26C C66U reads ≤ 0.5.
The result for C22A U28G C31G A42U C61U reads ≤ 0.5.
Consider C22A U35A, for which the yeast fitness was 0.603.
Under C22G A36C G48A C61A C66U stands ≤ 0.5; under C22G C34G A43U C49A, ≤ 0.5.
Under C22G G50C C55G stands ≤ 0.5; under C22G A42U G63C, ≤ 0.5.
The result for C22G U64C G68C reads 0.623; that for C22G U47A G67A, ≤ 0.5; that for C22G U28A C31G, ≤ 0.5.
In the case of C22U A37C A40G G52A U53A, the yeast fitness was ≤ 0.5.
Under C22A C29A U54G stands ≤ 0.5; under C22G C62U, 0.879.
C22G U32C A69U: the yeast fitness was found to be 0.705.
The result for C22A C24U reads 0.74; that for C22A C30U U35C, ≤ 0.5.
Under C22U A36C U54C A57U stands ≤ 0.5; under C22G C27U A70U, 0.678.
Under C22G A45G C46U stands 0.644; under C22U A36U C62G G63A, ≤ 0.5.
On to C22G C46A, for which the yeast fitness amounted to 1.03.
Turning to C22G C46G, the yeast fitness stood at 0.974.
The result for C22G G48A reads 0.988.
With C22G A40U A43C, the yeast fitness is 0.698.
Under C22G A40U A43U stands 0.503; under C22A C24U G44C G48A, ≤ 0.5; under C22A G48A, 0.826.
The result for C22G U64C reads 0.856.
The result for C22G C24G C27A C60G reads 0.521.
With C22G C30G U47C U54C, the yeast fitness is ≤ 0.5.
Turning to C22G A69G, the yeast fitness amounted to 0.952.
The result for C22A G58A reads 0.866; that for C22A C61G, 0.594.
Under C22A C24G A45C stands 0.564; under C22A G67U, 0.774; under C22G G39C A43U G44A U47C G58C, ≤ 0.5.
The result for C22G C31U C62U A65U reads ≤ 0.5; that for C22A U26C U47C, 0.541.
As for C22A A45C U47C U54G, the yeast fitness was ≤ 0.5.
Regarding C22G A37G, the yeast fitness amounted to 0.697.
Under C22G A45C stands 0.583; under C22A C24A U26C C60G C61U, ≤ 0.5; under C22A A45U G63A, 0.558.
The result for C22A A43U C60A A65G reads 0.683; that for C22G C61U, 0.841; that for C22G C61A, 0.623.
For C22G A36G A37G C60G A69G, the yeast fitness is ≤ 0.5.
The result for C22G G58U reads 1.05.
Under C22G G58C C61A A69U stands ≤ 0.5; under C22A C29U, 0.621.
The result for C22A C29A reads 0.636; that for C22G C34G C61G A69G, ≤ 0.5; that for C22G G38C, 0.775.
For C22A A45C C66G, the yeast fitness turned out to be 0.691.
Take C22A A45C C66A: the yeast fitness is ≤ 0.5.
Under C22G A45U A65C stands 0.534; under C22G U28A G67C, ≤ 0.5.
The result for C22G C60G C62U reads ≤ 0.5; that for C22G C30A C61U, 0.545; that for C22G C29G C33U, ≤ 0.5.
Regarding C22A G23A A37G A69U, the yeast fitness is ≤ 0.5.
Under C22G G38A U47C stands ≤ 0.5; under C22G C62U G68C, ≤ 0.5.
Consider C22G A36G C46U, for which the yeast fitness turned out to be 0.709.
Under C22A A43C stands 0.694; under C22A A43G, 0.809; under C22G G67C A69C, ≤ 0.5.
The result for C22A C24G A36C C66U reads 0.692; that for C22A C29U C60A C66U, ≤ 0.5.
The result for C22G C30G U59A reads ≤ 0.5; that for C22A C24U A36U, ≤ 0.5; that for C22G A36C U54C C55U C60A C62G A69U, ≤ 0.5.
For the variant C22G G63C, the yeast fitness is 0.623.
The result for C22G C49G A69U reads 0.634.
For the variant C22A C27G A43U C60A, the yeast fitness was determined as 0.557.
The result for C22A C33U reads 0.604; that for C22G C24A G44C G51A G58C U59A, ≤ 0.5.
With C22G U32C A37G, the yeast fitness was 0.559.
Under C22G A37U A57C stands ≤ 0.5.
For C22G C24G U32A C66U, the yeast fitness was ≤ 0.5.
The result for C22A C29A G44C reads 0.605; that for C22G C31G A36G, 0.646.
The result for C22G C24U G50C reads ≤ 0.5; that for C22A C30A, 0.686.
The result for C22A C29G G44A U64G reads ≤ 0.5.
In the case of C22G A42C A70U, the yeast fitness stood at 0.671.
C22G A43U G52A U54C G56U U64C: the yeast fitness is ≤ 0.5.
The result for C22G C24G C29U C33U A37C G52A reads 0.625; that for C22G C34A U53C, 0.543; that for C22G C29G G63A, ≤ 0.5.
As to C22G C27G C31G G56A C61G A69U, the yeast fitness was ≤ 0.5.
Under C22U A37C G41C stands ≤ 0.5.
The result for C22G C29G G44C G56A A57G reads 0.515; that for C22A U59C, 0.814.
As to C22G G52C C66U G68A, the yeast fitness was ≤ 0.5.
For C22G C24A, the yeast fitness is 0.673.
Turning to C22U A36C A37G A65G, the yeast fitness was ≤ 0.5.
Under C22A A57G C60A stands ≤ 0.5; under C22A A70C, 0.877.
Under C22A A70G stands 0.948.
